{"source": "paper PMC3066299", "about": "(Bioorganic & medicinal chemistry, 2011)", "key": {"GHSR [1]": {"molecular_target": "GHSR (Mus musculus, UniProt Q99P50)", "sequence (Q99P50 whole entry)": "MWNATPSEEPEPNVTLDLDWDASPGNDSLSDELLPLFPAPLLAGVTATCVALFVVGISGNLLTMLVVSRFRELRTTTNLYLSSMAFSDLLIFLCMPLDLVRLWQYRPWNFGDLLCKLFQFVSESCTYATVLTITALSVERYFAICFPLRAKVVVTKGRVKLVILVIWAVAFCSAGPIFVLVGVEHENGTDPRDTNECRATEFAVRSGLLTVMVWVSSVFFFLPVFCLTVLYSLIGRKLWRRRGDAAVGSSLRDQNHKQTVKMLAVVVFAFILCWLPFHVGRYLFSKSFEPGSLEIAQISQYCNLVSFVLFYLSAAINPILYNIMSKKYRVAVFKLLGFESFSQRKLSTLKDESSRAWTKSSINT", "experiment": "Blocking dissection studies in mice with GHSR antagonist 2", "type": "in vivo, CD1 mice", "conditions": "for Whole body distribution: block with 2 (1 mg/kg), 90 min, mean ± SD (n=5), P>0.05 vs baseline", "outline": "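Male CD1 mice were pretreated s.c. with a GHSR blocker at 1 mg/kg, or with vehicle (saline/alcohol 9:1, 0.1 mL). Fifteen minutes later they received radiotracer i.v. (0.1 mCi in 0.2 mL saline, ~4000 mCi/µmol). Tissues were harvested 90 min after tracer and counted for radioactivity. Groups were five animals each, baseline and blockade.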"}, "GHSR [2]": {"molecular_target": "GHSR", "conditions": "read-out: GHSR binding affinity Ki; cited from earlier work"}, "[3]": {"type": "in vivo, CD1 mice", "conditions": "for Brain regional distribution: i.v., mean ± SD (n=3)", "outline": "(§1)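 Male CD1 mice (23-28 g) received the radiotracer i.v. via a lateral tail vein: 0.1 mCi in 0.2 ml saline, specific radioactivity ~4000 mCi/µmol. Animals were killed by cervical dislocation at set times up to 90 min. Brain regions and body organs were removed, dissected on ice, weighed and gamma-counted alongside injectate standards. Uptake was expressed as %ID/g tissue.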"}, "[4]": {"experiment": "Baseline dissection study, whole body distribution of radioactivity in CD1 mice", "type": "in vivo", "conditions": "mean ± SD (n=5)", "outline": "as §1"}, "[5]": {"experiment": "Observation of pharmacological effects after tracer dose in CD1 mice", "type": "in vivo", "conditions": "tracer dose approximately 0.5 nmol/kg, intravenously, CD1 mice (n=30)"}}, "note": "Like-named read-outs stand apart in the source and are kept apart here.", "data": [{"compound": "Cc1ccccc1-c1nc2ccc(Oc3ccc(F)cc3)cc2c(=O)n1C[C@H]1CCCNC1", "note": "[compound 2, (S)-6-(4-fluorophenoxy)-3-(piperidin-3-ylmethyl)-2-o-tolylquinazolin-4(3H)-one, reference compound]", "values": [{"measurement": "blockade of [11C]1 in the rest of the brain", "setting": "GHSR [1]; blocking dose of 2 1 mg/kg s.c., 90 min after radioligand, P>0.05 (n=5)", "value": "minimal"}, {"measurement": "Ki", "setting": "GHSR [2]", "value": 0.9, "unit": "nM"}]}, {"compound": "Cc1ccccc1-c1nc2ccc(Oc3ccc(F)cc3)cc2c(=O)n1CC1CCCN(C(C)C)C1", "note": "(stereo not drawn) [N-isopropyl derivative]", "values": [{"measurement": "Ki", "setting": "GHSR [2]", "value": 0.47, "unit": "nM"}]}, {"compound": "Cc1ccccc1-c1nc2ccc(Oc3ccc(F)cc3)cc2c(=O)n1C[C@H]1CCCN([11CH3])C1", "note": "[[^11C]1, (S)-6-(4-fluorophenoxy)-3-((1-[^11C]methylpiperidin-3-yl)methyl)-2-o-tolylquinazolin-4(3H)-one]", "values": [{"measurement": "Brain regional distribution", "setting": "[3]; Cerebellum, 10 min", "value": "0.63±0.06", "unit": "%injected dose /g tissue"}, {"measurement": "Brain regional distribution", "setting": "[3]; Cerebellum, 30 min", "value": "0.56±0.09", "unit": "%injected dose /g tissue"}, {"measurement": "Brain regional distribution", "setting": "[3]; Cerebellum, 60 min", "value": "0.59±0.08", "unit": "%injected dose /g tissue"}, {"measurement": "Brain regional distribution", "setting": "[3]; Cerebellum, 90 min", "value": "0.59±0.10", "unit": "%injected dose /g tissue"}, {"measurement": "Brain regional distribution", "setting": "[3]; Cortex, 10 min", "value": "0.63±0.09", "unit": "%injected dose /g tissue"}, {"measurement": "Brain regional distribution", "setting": "[3]; Cortex, 30 min", "value": "0.60±0.06", "unit": "%injected dose /g tissue"}, {"measurement": "Brain regional distribution", "setting": "[3]; Cortex, 60 min", "value": "0.65±0.12", "unit": "%injected dose /g tissue"}, {"measurement": "Brain regional distribution", "setting": "[3]; Cortex, 90 min", "value": "0.66±0.15", "unit": "%injected dose /g tissue"}, {"measurement": "Brain regional distribution", "setting": "[3]; Hippocampus, 10 min", "value": "0.60±0.13", "unit": "%injected dose /g tissue"}, {"measurement": "Brain regional distribution", "setting": "[3]; Hippocampus, 30 min", "value": "0.59±0.09", "unit": "%injected dose /g tissue"}, {"measurement": "Brain regional distribution", "setting": "[3]; Hippocampus, 60 min", "value": "0.71±0.08", "unit": "%injected dose /g tissue"}, {"measurement": "Brain regional distribution", "setting": "[3]; Hippocampus, 90 min", "value": "0.65±0.12", "unit": "%injected dose /g tissue"}, {"measurement": "Brain regional distribution", "setting": "[3]; Hypothalamus, 10 min", "value": "0.56±0.08", "unit": "%injected dose /g tissue"}, {"measurement": "Brain regional distribution", "setting": "[3]; Hypothalamus, 30 min", "value": "0.58±0.08", "unit": "%injected dose /g tissue"}, {"measurement": "Brain regional distribution", "setting": "[3]; Hypothalamus, 60 min", "value": "0.74±0.12", "unit": "%injected dose /g tissue"}, {"measurement": "Brain regional distribution", "setting": "[3]; Hypothalamus, 90 min", "value": "0.86±0.20", "unit": "%injected dose /g tissue"}, {"measurement": "Brain regional distribution", "setting": "[3]; Rest of brain, 10 min", "value": "0.54±0.07", "unit": "%injected dose /g tissue"}, {"measurement": "Brain regional distribution", "setting": "[3]; Rest of brain, 30 min", "value": "0.57±0.06", "unit": "%injected dose /g tissue"}, {"measurement": "Brain regional distribution", "setting": "[3]; Rest of brain, 60 min", "value": "0.62±0.02", "unit": "%injected dose /g tissue"}, {"measurement": "Brain regional distribution", "setting": "[3]; Rest of brain, 90 min", "value": "0.54±0.08", "unit": "%injected dose /g tissue"}, {"measurement": "hypothalamus-to-cerebellum ratio", "setting": "[3]; value reached over the 90 min observation period", "value": 1.6}, {"measurement": "Whole body distribution", "setting": "GHSR [1]; Adrenals", "value": "10.02±1.80", "unit": "%injected dose /g tissue"}, {"measurement": "Whole body distribution", "setting": "GHSR [1]; Blood", "value": "2.01±0.53", "unit": "%injected dose /g tissue"}, {"measurement": "Whole body distribution", "setting": "GHSR [1]; Heart", "value": "3.74±0.57", "unit": "%injected dose /g tissue"}, {"measurement": "Whole body distribution", "setting": "GHSR [1]; Liver", "value": "14.77±1.02", "unit": "%injected dose /g tissue"}, {"measurement": "Whole body distribution", "setting": "GHSR [1]; Lung", "value": "16.28±3.65", "unit": "%injected dose /g tissue"}, {"measurement": "Whole body distribution", "setting": "GHSR [1]; Muscle", "value": "2.22±0.79", "unit": "%injected dose /g tissue"}, {"measurement": "Whole body distribution", "setting": "GHSR [1]; Testis", "value": "2.25±0.30", "unit": "%injected dose /g tissue"}, {"measurement": "specific binding", "setting": "GHSR [1]; cerebral distribution in CD1 mice", "value": 38, "unit": "%"}, {"measurement": "Whole body distribution", "setting": "[4]; Adrenals, 10 min", "value": "15.57±1.76", "unit": "%injected dose /g tissue"}, {"measurement": "Whole body distribution", "setting": "[4]; Adrenals, 30 min", "value": "10.77±2.65", "unit": "%injected dose /g tissue"}, {"measurement": "Whole body distribution", "setting": "[4]; Adrenals, 90 min", "value": "7.87±1.22", "unit": "%injected dose /g tissue"}, {"measurement": "Whole body distribution", "setting": "[4]; Blood, 10 min", "value": "2.14±0.13", "unit": "%injected dose /g tissue"}, {"measurement": "Whole body distribution", "setting": "[4]; Blood, 30 min", "value": "1.87±0.31", "unit": "%injected dose /g tissue"}, {"measurement": "Whole body distribution", "setting": "[4]; Blood, 90 min", "value": "2.01±0.29", "unit": "%injected dose /g tissue"}, {"measurement": "Whole body distribution", "setting": "[4]; Heart, 10 min", "value": "5.11±0.30", "unit": "%injected dose /g tissue"}, {"measurement": "Whole body distribution", "setting": "[4]; Heart, 30 min", "value": "3.91±0.55", "unit": "%injected dose /g tissue"}, {"measurement": "Whole body distribution", "setting": "[4]; Heart, 90 min", "value": "2.94±0.33", "unit": "%injected dose /g tissue"}, {"measurement": "Whole body distribution", "setting": "[4]; Liver, 10 min", "value": "18.63±1.29", "unit": "%injected dose /g tissue"}, {"measurement": "Whole body distribution", "setting": "[4]; Liver, 30 min", "value": "14.60±1.89", "unit": "%injected dose /g tissue"}, {"measurement": "Whole body distribution", "setting": "[4]; Liver, 90 min", "value": "13.46±0.97", "unit": "%injected dose /g tissue"}, {"measurement": "Whole body distribution", "setting": "[4]; Lung, 10 min", "value": "26.44±1.32", "unit": "%injected dose /g tissue"}, {"measurement": "Whole body distribution", "setting": "[4]; Lung, 30 min", "value": "24.02±8.55", "unit": "%injected dose /g tissue"}, {"measurement": "Whole body distribution", "setting": "[4]; Lung, 90 min", "value": "14.74±3.46", "unit": "%injected dose /g tissue"}, {"measurement": "Whole body distribution", "setting": "[4]; Muscle, 10 min", "value": "3.79±0.68", "unit": "%injected dose /g tissue"}, {"measurement": "Whole body distribution", "setting": "[4]; Muscle, 30 min", "value": "3.02±0.45", "unit": "%injected dose /g tissue"}, {"measurement": "Whole body distribution", "setting": "[4]; Muscle, 90 min", "value": "2.09±0.47", "unit": "%injected dose /g tissue"}, {"measurement": "Whole body distribution", "setting": "[4]; Testis, 10 min", "value": "1.07±0.01", "unit": "%injected dose /g tissue"}, {"measurement": "Whole body distribution", "setting": "[4]; Testis, 30 min", "value": "1.39±0.20", "unit": "%injected dose /g tissue"}, {"measurement": "Whole body distribution", "setting": "[4]; Testis, 90 min", "value": "1.96±0.14", "unit": "%injected dose /g tissue"}, {"measurement": "observed pharmacological effects", "setting": "[5]", "value": "no observed pharmacological effects"}]}]}
